The target of assay [1] is Glycogen synthase kinase-3 beta (Homo sapiens, UniProt P49841). The experiment in a line: Inhibition of human GSK3-beta by fluorescence anisotropy binding assay. In outline: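 Competitive fluorescence anisotropy binding against a fluorescently labelled inhibitor. Compound typically 24 pM–25 µM final, DMSO <3%. Equilibrated 60–180 min at ambient temperature; anisotropy read at ex 485/em 535 nm. Assay error ±0.2 log units.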
(In fluorescence polarisation assays a small probe gives low polarisation when free and higher when bound to something large.)

Assay [2] has as its target T1, Serine/threonine-protein kinase Sgk1 (Homo sapiens) (UniProt O00141).
T1 sequence (whole entry): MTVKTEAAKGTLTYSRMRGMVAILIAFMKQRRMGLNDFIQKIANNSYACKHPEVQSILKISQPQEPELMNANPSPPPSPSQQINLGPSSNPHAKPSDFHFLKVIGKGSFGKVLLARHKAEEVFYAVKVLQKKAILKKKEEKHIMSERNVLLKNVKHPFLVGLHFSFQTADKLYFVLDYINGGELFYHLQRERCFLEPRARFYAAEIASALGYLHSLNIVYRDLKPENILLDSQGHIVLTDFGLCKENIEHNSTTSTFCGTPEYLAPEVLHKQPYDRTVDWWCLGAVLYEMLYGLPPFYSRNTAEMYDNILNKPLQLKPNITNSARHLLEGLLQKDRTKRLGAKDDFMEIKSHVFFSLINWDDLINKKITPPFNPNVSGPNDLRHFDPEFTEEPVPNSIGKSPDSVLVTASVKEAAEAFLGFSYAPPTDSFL
The assay can be described thus: Inhibition of SGK at 10 uM.

Assay [3] deals with Glycogen synthase kinase-3 beta (Rattus norvegicus, UniProt P18266). The experiment in a line: Inhibition of rat GSK3-beta in L6 cells assessed as accumulation of glycogen. Type of assay: cell-based.
Sequence of Glycogen synthase kinase-3 beta (Rattus norvegicus, UniProt P18266) (P18266 whole entry): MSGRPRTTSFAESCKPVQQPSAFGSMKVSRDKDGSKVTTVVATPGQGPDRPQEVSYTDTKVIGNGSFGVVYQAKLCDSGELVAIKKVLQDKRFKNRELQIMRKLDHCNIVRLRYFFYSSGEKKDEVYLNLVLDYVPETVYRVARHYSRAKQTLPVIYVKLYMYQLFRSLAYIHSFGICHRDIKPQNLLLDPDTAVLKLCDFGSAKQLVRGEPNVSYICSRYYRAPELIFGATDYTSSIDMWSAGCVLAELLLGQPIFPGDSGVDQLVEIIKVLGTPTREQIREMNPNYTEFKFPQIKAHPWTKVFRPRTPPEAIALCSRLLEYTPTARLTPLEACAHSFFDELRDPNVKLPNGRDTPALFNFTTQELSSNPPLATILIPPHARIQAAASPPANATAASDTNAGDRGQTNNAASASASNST
The nature of assay [4]: Inhibition of PKA at 10 uM.
The target of assay [5] is Mitogen-activated protein kinase 8 (Homo sapiens) (UniProt P45983). The assay can be described thus: Inhibition of JNK1 at 10 uM.
Sequence of Mitogen-activated protein kinase 8 (Homo sapiens) (P45983 whole entry): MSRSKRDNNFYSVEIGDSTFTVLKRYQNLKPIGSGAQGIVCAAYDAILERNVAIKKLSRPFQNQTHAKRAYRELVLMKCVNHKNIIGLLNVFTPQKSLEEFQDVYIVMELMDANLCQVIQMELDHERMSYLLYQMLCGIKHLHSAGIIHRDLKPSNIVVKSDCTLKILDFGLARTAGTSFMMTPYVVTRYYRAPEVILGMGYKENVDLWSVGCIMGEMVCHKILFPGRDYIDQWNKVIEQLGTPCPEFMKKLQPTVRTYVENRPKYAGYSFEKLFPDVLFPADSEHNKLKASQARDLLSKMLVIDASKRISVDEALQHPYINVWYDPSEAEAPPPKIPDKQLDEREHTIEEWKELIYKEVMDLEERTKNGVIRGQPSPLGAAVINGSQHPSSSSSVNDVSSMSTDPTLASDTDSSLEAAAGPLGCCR
Assay [6] concerns the target Dual specificity mitogen-activated protein kinase kinase 1 (Homo sapiens) (UniProt Q02750). The assay can be described thus: Inhibition of MEK1 at 10 uM.
In assay [7] the target is T2, Serine/threonine-protein kinase Chk1 (Homo sapiens) (UniProt O14757).
T2 sequence (whole entry): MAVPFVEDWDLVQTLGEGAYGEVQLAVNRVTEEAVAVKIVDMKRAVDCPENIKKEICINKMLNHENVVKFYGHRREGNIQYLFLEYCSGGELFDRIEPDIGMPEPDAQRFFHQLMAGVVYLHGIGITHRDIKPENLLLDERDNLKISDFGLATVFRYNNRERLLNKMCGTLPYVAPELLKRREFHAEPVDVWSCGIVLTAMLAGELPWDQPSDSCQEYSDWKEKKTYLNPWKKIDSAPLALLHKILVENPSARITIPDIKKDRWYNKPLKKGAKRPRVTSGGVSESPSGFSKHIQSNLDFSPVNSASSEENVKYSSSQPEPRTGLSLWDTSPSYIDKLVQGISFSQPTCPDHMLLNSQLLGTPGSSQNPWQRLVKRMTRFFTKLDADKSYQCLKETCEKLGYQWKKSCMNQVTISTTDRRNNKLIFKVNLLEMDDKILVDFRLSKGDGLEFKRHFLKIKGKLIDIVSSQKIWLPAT
The assay can be described thus: Inhibition of CHK1 at 10 uM.

A short description of assay [8]: Inhibition of AMPK at 10 uM.
Assay [9] has as its target RAC-alpha serine/threonine-protein kinase (Homo sapiens) (UniProt P31749). The assay can be described thus: Inhibition of PKBa at 10 uM.
The target of assay [10] is Vascular endothelial growth factor receptor 2 (Homo sapiens, UniProt P35968). The assay can be described thus: Inhibition of VEGFR2.
Sequence of Vascular endothelial growth factor receptor 2 (P35968 whole entry): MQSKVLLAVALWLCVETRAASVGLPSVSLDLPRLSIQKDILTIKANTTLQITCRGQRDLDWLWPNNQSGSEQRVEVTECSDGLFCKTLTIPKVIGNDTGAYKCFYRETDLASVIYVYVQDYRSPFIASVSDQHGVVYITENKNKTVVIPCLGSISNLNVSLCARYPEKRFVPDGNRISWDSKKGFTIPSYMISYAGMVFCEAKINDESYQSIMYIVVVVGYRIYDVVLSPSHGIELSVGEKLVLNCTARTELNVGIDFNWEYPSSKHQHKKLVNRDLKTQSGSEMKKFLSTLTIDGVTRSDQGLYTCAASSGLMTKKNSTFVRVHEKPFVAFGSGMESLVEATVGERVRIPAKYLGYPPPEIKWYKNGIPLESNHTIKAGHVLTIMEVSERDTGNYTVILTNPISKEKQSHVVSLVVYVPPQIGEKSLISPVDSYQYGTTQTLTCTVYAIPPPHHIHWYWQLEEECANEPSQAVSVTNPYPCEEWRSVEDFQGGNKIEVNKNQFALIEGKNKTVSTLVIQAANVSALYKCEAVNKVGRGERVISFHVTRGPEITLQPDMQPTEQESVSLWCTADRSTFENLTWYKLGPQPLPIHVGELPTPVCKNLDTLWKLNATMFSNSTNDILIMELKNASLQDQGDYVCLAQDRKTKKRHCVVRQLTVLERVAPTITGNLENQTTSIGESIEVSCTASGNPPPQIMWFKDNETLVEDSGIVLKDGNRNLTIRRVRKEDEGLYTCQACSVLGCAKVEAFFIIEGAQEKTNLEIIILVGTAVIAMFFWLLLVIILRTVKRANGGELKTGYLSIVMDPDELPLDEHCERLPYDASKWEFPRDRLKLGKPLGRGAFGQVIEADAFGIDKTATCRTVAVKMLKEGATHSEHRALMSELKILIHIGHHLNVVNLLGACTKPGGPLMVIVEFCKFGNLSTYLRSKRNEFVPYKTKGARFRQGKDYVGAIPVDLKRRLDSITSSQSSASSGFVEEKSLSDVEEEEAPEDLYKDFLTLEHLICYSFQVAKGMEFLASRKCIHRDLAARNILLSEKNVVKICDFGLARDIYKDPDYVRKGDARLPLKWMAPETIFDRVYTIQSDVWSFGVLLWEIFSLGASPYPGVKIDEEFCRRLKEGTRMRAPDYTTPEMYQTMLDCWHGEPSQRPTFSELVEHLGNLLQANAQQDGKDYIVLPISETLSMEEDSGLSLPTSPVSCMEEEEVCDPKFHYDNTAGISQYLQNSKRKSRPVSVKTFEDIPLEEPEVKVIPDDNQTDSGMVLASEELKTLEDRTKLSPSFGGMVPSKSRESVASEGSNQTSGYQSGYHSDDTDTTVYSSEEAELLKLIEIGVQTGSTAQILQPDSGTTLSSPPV
Assay [11] has as its target Cyclin-dependent kinase 2 (Homo sapiens) (UniProt P24941). The assay can be described thus: Inhibition of CDK2 at 10 uM.
Assay [12] in a line: Inhibition of MAPK at 10 uM.
Assay [13] in a line: Inhibition of GSK3 at 10 uM.

A value given as a limit tells only on which side of the number the result lay.

Sequence of Glycogen synthase kinase-3 beta (Homo sapiens, UniProt P49841) (P49841 whole entry): as the sequence (P18266 whole entry) above, with M240V, P390T, A392T, T400A, A402T counted along it
Sequence of Dual specificity mitogen-activated protein kinase kinase 1 (Homo sapiens) (Q02750 whole entry): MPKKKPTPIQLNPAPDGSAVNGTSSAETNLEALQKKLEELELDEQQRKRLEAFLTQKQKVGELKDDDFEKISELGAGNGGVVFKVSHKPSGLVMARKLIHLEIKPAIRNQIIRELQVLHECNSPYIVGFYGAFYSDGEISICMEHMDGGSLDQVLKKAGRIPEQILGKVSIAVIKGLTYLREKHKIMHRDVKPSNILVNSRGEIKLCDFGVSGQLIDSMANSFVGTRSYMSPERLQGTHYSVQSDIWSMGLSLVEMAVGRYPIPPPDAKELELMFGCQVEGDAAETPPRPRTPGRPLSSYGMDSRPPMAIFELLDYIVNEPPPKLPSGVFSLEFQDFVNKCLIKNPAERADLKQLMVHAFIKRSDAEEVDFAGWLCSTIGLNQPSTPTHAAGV
Sequence of RAC-alpha serine/threonine-protein kinase (Homo sapiens) (P31749 whole entry): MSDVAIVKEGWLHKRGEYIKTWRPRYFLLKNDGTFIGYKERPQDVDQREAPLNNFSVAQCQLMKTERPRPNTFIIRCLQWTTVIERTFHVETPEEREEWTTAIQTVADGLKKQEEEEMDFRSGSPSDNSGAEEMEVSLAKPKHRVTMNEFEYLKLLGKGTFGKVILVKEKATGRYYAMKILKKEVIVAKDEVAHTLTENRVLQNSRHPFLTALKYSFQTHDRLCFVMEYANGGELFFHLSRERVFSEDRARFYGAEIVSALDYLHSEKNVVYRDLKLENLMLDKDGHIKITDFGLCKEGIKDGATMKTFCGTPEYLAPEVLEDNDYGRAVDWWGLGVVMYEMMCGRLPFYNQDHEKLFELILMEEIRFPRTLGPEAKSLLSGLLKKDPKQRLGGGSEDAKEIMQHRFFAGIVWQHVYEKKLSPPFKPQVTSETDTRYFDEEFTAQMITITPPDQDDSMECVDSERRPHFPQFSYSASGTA

A word on the IC50: it is the midpoint of a concentration-inhibition curve. Lower therefore signals higher potency. As for `Nc1ncnc2oc(-c3cccnc3)c(-c3ccc(NS(=O)(=O)c4cccs4)cc3)c12`, the IC50 in [1] worked out at 23 nM.

In the case of `COc1ccc(-c2oc3ncnc(N)c3c2-c2ccc(NS(=O)(=O)c3ccccc3)cc2)cc1`, the IC50 in [1] was over 15000 nM.

In the case of `COc1ccc(-c2oc3ncnc(N)c3c2-c2ccc(OC)cc2)cc1`, in [1], the IC50 was over 15000 nM.

What is called inhibition is the drop in the measured response relative to a control, in per cent. By EC50 is commonly meant the concentration that produces a half-maximal response. For the compound `Nc1ncnc2oc(-c3cccnc3)c(-c3ccc(NS(=O)(=O)c4ccccc4)cc3)c12`, the inhibition in assay [2] is 3%; in [4], -0%; in assay [5], 7%; in assay [6] it was -0%; in assay [7], 3%; in assay [8], 44%. For the same compound, the inhibition in [9] is 29%; in [11] it was 27%; in assay [12] it was 5%; in [13], 100%. For the same compound, the EC50 in assay [3] is 3200 nM. Also, the IC50 in assay [1] was found to be 30 nM; in assay [10], 1120 nM.

`CS(=O)(=O)Nc1ccc(-c2c(-c3cccnc3)oc3ncnc(N)c23)cc1`: the IC50 in assay [1] stood at 475 nM.

`CC(=O)Nc1ccc(-c2c(-c3cccnc3)oc3ncnc(N)c23)cc1`: in [1], the IC50 turned out to be 1630 nM.

Take `Nc1ncnc2oc(-c3cccnc3)c(-c3ccc(NC(=O)c4cccc(F)c4)cc3)c12`: in assay [1], the IC50 was 1590 nM.

These data come from ChEMBL document CHEMBL1142374, “Rational design of 4-amino-5,6-diaryl-furo[2,3-d]pyrimidines as potent glycogen synthase kinase-3 inhibitors” (Bioorg Med Chem Lett, 2008).
